Three molecules from ChEMBL document CHEMBL1138683 (J Med Chem, 2004) can be followed below.

In data set [1] the test system is Mus musculus. Nature of the data set: Anticonvulsant activity administered intra peritoneally to mouse at subcutaneous metrazol test. Format: functional. Particulars: sc.
Data set [2] concerns Mus musculus. Nature of the data set: Anticonvulsant activity administered intra peritoneally to mouse for the protective index of toxicity by maximal electroshock test; T D50/ED50. The data set is classed as functional.
Data set [3] deals with Rattus norvegicus. In words: Anticonvulsant activity administered orally to rat at subcutaneous metrazol test. The data set is classed as functional.
Data set [4] is described as follows: Anticonvulsant activity administered orally to rat for toxicity. The note with it: in vivo, po.
Data set [5] relates to Rattus norvegicus. In words: Anticonvulsant activity administered orally to rat for protective index of subcutaneous metrazol test. Format: functional.
For data set [6], the system named is Mus musculus. In words: Anticonvulsant activity administered intra peritoneally to mouse at maximal electro shock test; the interval in parenthesis stands for 95% confidence interval. Format: functional.
Data set [7] concerns Mus musculus. In words: Anticonvulsant activity administered intra peritoneally to mouse for protective index of subcutaneous metrazol test. Format: functional.
The subject of data set [8] is Rattus norvegicus. In words: Anticonvulsant activity administered orally to rat at maximal electro shock test; the interval in parenthesis stands for 95% confidence interval. The data set is classed as functional. Particulars: po.
The test system of data set [9] is Rattus norvegicus. In words: Anticonvulsant activity administered orally to rat for the protective index of toxicity by maximal electroshock test; T D50/ED50. The data set is classed as functional.
The nature of data set [10]: Anti convulsant activity administered intra peritoneally to mouse for toxicity at 4 hr with dose of 30 mg/kg; 0/2= No of animals exhibiting toxicity /No of animals tested. On the set-up: dose 30 mg/kg. The note with it: in vivo, ip. Format: organism-based.
For data set [11], the system named is Mus musculus. In words: Anti convulsant activity administered intra peritoneally to mouse at maximal electroshock test at 4 hr after the drug administered with dose of 100 mg/kg; 0/3= No of animals protected /No of animals tested. Format: functional.
Data set [12] has as its system Rattus norvegicus. Nature of the data set: Anticonvulsant activity after oral administration of 80 mg/kg dose after 4 hr in rats;+ means 25% of the animals protected. The data set is classed as functional, organism-based. On the set-up: dose 80 mg/kg. The procedure, abridged:
(§1)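 Maximal electroshock test in rats after oral dosing in 0.5% methylcellulose (0.04 mL per 10 g body weight). Protection read at 15 min, 30 min, 1 h, 2 h and 4 h after dosing. Graded as the percentage of animals protected, in steps of 25%.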

A short description of data set [13]: Anti convulsant activity administered intra peritoneally to mouse for toxicity at 0.5 hr with dose of 100 mg/kg; 1/8= No of animals exhibiting toxicity /No of animals tested. Format: organism-based. Details: dose 100 mg/kg. The note with it: in vivo, ip.
For data set [14], the system named is Mus musculus. In words: Anti convulsant activity administered intra peritoneally to mouse for subcutaneous metrazol test at 4 hr after the drug administered with dose of 30 mg/kg; 0/1= No of animals protected /No of animals tested. Particulars: route intraperitoneal. Format: functional.
Data set [15] deals with Mus musculus. Nature of the data set: Anti convulsant activity administered intra peritoneally to mouse for subcutaneous metrazol test at 0.5 hr with dose of 100 mg/kg; 0/1= No of animals protected /No of animals tested. Format: functional.
Data set [16] deals with Mus musculus. In words: Anti convulsant activity administered intra peritoneally to mouse at maximal electroshock test at 0.5 hr after the drug administered with dose of 300 mg/kg; 1/1= No of animals protected /No of animals tested. Format: functional.
The test system of data set [17] is Mus musculus. Nature of the data set: Anti convulsant activity administered intra peritoneally to mouse at maximal electroshock test at 0.5 h after the drug administered with dose of 100 mg/kg; 1/3= No of animals protected /No of animals tested. The data set is classed as functional.
Data set [18] in a line: Anti convulsant activity administered intra peritoneally to mouse for toxicity at 4 hr with dose of 300 mg/kg; 0/2= No of animals exhibiting toxicity /No of animals tested. Format: organism-based. On the set-up: dose 300 mg/kg. Particulars: in vivo, ip.
In data set [19] the test system is Mus musculus. In words: Anti convulsant activity administered intra peritoneally to mouse for subcutaneous metrazol test at 0.5 hr with dose of 30 mg/kg; 0/1= No of animals protected /No of animals tested. The data set is classed as functional.
Data set [20] has as its system Mus musculus. In words: Anti convulsant activity administered intra peritoneally to mouse for subcutaneous metrazol test at 4 hr with dose of 300 mg/kg; 0/1= No of animals protected /No of animals tested. The data set is classed as functional.
Data set [21] concerns Mus musculus. Nature of the data set: Anti convulsant activity administered intra peritoneally to mouse at maximal electroshock test at 0.5 h after the drug administered with dose of 30 mg/kg; 0/1= No of animals protected /No of animals tested. Format: functional.
Data set [22] has as its system Mus musculus. Nature of the data set: Anti convulsant activity administered intra peritoneally to mouse at maximal electroshock test at 4 hr after the drug administered with dose of 30 mg/kg; 0/1= No of animals protected /No of animals tested. The data set is classed as functional.
The test system of data set [23] is Mus musculus. In words: Anti convulsant activity administered intra peritoneally to mouse at maximal electroshock test at 4 hr after the drug administered with dose of 300 mg/kg; 1/1= No of animals protected /No of animals tested. Format: functional.
Data set [24] deals with Mus musculus. In words: Anti convulsant activity administered intra peritoneally to mouse for subcutaneous metrazol test at 4 hr after the drug administered with dose of 100 mg/kg; 0/1= No of animals protected /No of animals tested. Format: functional.
Data set [25] concerns Mus musculus. In words: Anti convulsant activity administered intra peritoneally to mouse for subcutaneous metrazol test at 0.5 h with dose of 300 mg/kg; 0/1= No of animals protected /No of animals tested. Format: functional.
Data set [26] in a line: Anti convulsant activity administered intra peritoneally to mouse for toxicity at 4 hr with dose of 100 mg/kg; 0/4= No of animals exhibiting toxicity /No of animals tested. Format: organism-based. Details: dose 100 mg/kg. The note with it: in vivo, ip.
Data set [27] in a line: Anti convulsant activity administered intra peritoneally to mouse for subcutaneous metrazol test at 4 hr with dose of 300 mg/kg; 3/4= No of animals protected /No of animals tested. Format: ADME, organism-based. On the set-up: dose 300 mg/kg.
Data set [28] relates to Rattus norvegicus. Nature of the data set: Anticonvulsant activity after oral administration of 80 mg/kg dose after 15 min in rats; + means 25% of the animal protected. Format: functional, organism-based. Details: dose 80 mg/kg. In short, it runs like this: as §1
The nature of data set [29]: Anti convulsant activity administered intra peritoneally to mouse for toxicity at 0.5 hr with dose of 30 mg/kg; 0/4= No of animals exhibiting toxicity /No of animals tested. Format: organism-based. Details: dose 30 mg/kg. The note with it: in vivo, ip.
The test system of data set [30] is Rattus norvegicus. Nature of the data set: Anticonvulsant activity after oral administration of 80 mg/kg dose after 1 hr in rats;+means 25% animals protected. Details: dose 80 mg/kg. The data set is classed as functional, organism-based. The procedure, abridged:
as §1

Data set [31] deals with Rattus norvegicus. Nature of the data set: Anticonvulsant activity after oral administration of 80 mg/kg dose after 2 hr in rats; + means 25% of the animal is protected. The data set is classed as functional, organism-based. Details: dose 80 mg/kg. In short, it runs like this: as §1
The nature of data set [32]: Anti convulsant activity administered intra peritoneally to mouse for toxicity at 0.5 hr with dose of 100 mg/kg; 0/8= No of animals exhibiting toxicity /No of animals tested. Format: organism-based. Details: dose 100 mg/kg. The note with it: in vivo, ip.
Data set [33] relates to Rattus norvegicus. Nature of the data set: Anticonvulsant activity after oral administration of 30 mg/kg dose after 15 min in rats; +means 25% of the animals protected. On the set-up: dose 30 mg/kg. Format: functional, organism-based. The procedure, abridged: (§2)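 Oral dosing of rats at a single dose, compound dissolved or suspended in 0.5% methylcellulose. Protection in the MES or scMet test checked 15 min, 30 min, 1 h, 2 h and 4 h after dosing. Scored as 25/50/75/100% of animals protected (+ to ++++), – for none.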

For data set [34], the system named is Mus musculus. In words: Anti convulsant activity administered intra peritoneally to mouse at maximal electroshock test at 0.5 hr after the drug administered with dose of 100 mg/kg; 0/3= No of animals protected /No of animals tested. Format: functional.
Data set [35] has as its system Mus musculus. Nature of the data set: Anti convulsant activity administered intra peritoneally to mouse at maximal electroshock test at 4 hr after the drug administered with dose of 300 mg/kg; 0/1= No of animals protected /No of animals tested. The data set is classed as functional.
Data set [36] relates to Rattus norvegicus. Nature of the data set: Anticonvulsant activity after oral administration of 30 mg/kg dose after 1 hr in rats; + means 25% of the animals protected. The data set is classed as functional, organism-based. On the set-up: dose 30 mg/kg. In short, it runs like this: as §2
Data set [37] can be described thus: Anti convulsant activity administered intra peritoneally to mouse for toxicity at 0.5 hr with dose of 300 mg/kg; 3/4= No of animals exhibiting toxicity /No of animals tested. Format: organism-based. On the set-up: dose 300 mg/kg. The note with it: in vivo, ip.

As for `CC1(C)C(C(=O)NCC(N)=O)C1(C)C`, the ED50 in the data set on Mus musculus [1] is 115 mg/kg; with Rattus norvegicus [3] it was > 250 mg/kg; with Mus musculus [6], 173 mg/kg; in the data set on Rattus norvegicus [8], 82 mg/kg. In addition, the Ratio with Mus musculus [2] came out at 1.5. Besides, in data set [4], the TD50 is > 500 mg/kg. Moreover, the values for the Activity in the data set with Rattus norvegicus [5], in the data set with Mus musculus [7] and in the data set with Rattus norvegicus [9] were -2, 2.3 and >6.1, respectively.
For the molecule `CNC(=O)N(C)C(=O)C1C(C)(C)C1(C)C`, the Toxicity in data set [10] was determined as 0; in [13], 1; in data set [18], 0; in [26] it was 0; in [27], 3; in data set [29], 0. The Activity in the data set on Mus musculus [11] amounted to 0; in the data set on Rattus norvegicus [12], 25% animals protected; in the data set on Mus musculus [14], 0; with Mus musculus [15], 0; with Mus musculus [16], 1; in the data set with Mus musculus [17], 1. The Activity is reported as 0 in the data set on Mus musculus [19]; 0 in the data set with Mus musculus [20]; 0 with Mus musculus [21]; 0 in the data set on Mus musculus [22]; 1 in the data set on Mus musculus [23]; 0 in the data set with Mus musculus [24]. Besides, the Activity with Mus musculus [25] was 0; in the data set with Rattus norvegicus [28] it was 25% animals protected; with Rattus norvegicus [30], 25% animals protected; in the data set with Rattus norvegicus [31] it was 25% animals protected.
In the case of `CC(O)CNC(=O)C1C(C)(C)C1(C)C` (stereo not given), the Toxicity was 0 in data set [10]; 0 in [32]; 0 in data set [18]; 0 in data set [26]; 0 in data set [29]; 3 in data set [37]. The Activity with Mus musculus [11] turned out to be 0; in the data set with Mus musculus [14] it was 0; in the data set with Mus musculus [16] it was 1; in the data set on Mus musculus [19] it was 0; in the data set on Mus musculus [20], 0; in the data set on Mus musculus [21], 0. Moreover, the Activity is on record as 25% of the animals protected with Rattus norvegicus [33]; 0 with Mus musculus [22]; 0 with Mus musculus [34]; 0 with Mus musculus [24]; 0 in the data set with Mus musculus [25]; 0 with Mus musculus [35]. Further, the Activity in the data set on Rattus norvegicus [36] is 25% of the animals protected.
